The test system of this series is MS2 coat protein. As to the kind of experiment: apparent Kd, MS2 coat protein; higher = weaker binding; RNA-MaP array; FMN 200 µM where present. A digest of the protocol:
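Green signal from SNAP-549-labelled MS2 coat protein was normalised to red-channel RNA signal and to the median Fmax of control clusters. The protein was titrated from 0.7 or 1.5 nM, doubling to 3 µM, without and then with constant ligand, over designs transcribed by stalled E. coli RNA polymerase on Illumina sequencing-chip clusters, in 100 mM Tris-HCl pH 7.5, 80 mM KCl, 4 mM MgCl2, BSA, DTT, yeast tRNA and Tween-20. The apparent Kd is the median of filtered per-cluster binding-curve fits.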

[1] abbreviates: designed as: ON switch for flavin mononucleotide, no ligand.
[2] abbreviates: ligand present: flavin mononucleotide, designed as: ON switch for flavin mononucleotide.
The mark [3] stands for this setting: designed as: OFF switch for flavin mononucleotide, no ligand.
Where [4] appears, read: ligand present: flavin mononucleotide, designed as: OFF switch for flavin mononucleotide.

For orientation: apparent Kd means a dissociation constant that holds for the conditions of the assay. On to “GGUGCACGCACAGGAUAUCCGGCGGAGCUCGUCGGAGAAGGGUGACAUGAGGAUCACCCAUGUACGUGCAACUUAGUUUAAGAG”, for which the “apparent Kd” value by setting is: under setting [1], 20 nM; under setting [2], 19 nM.
Consider “AUCAGCUUGACAGGAUAUGCAUGUCAACGAAAGUUGACAAUCUUAAUAACAUGAGGAUCACCCAUGUAGAAGGGUCGAGCUGAU”, for which the “apparent Kd” value turned out to be 17.4 nM under setting [3] and 19.9 nM under setting [4].
The like results for “ACUAGUUGGUAAGGAUAUCCUACACUAUUCUGACCCGUGCAAGCUACAUGAGGAUCACCCAUGUGGGAGAAGGUGCGUCAACGU” were, in that order, 11 nM and 10.6 nM.
Consider “UUAUUAUAUGUAGGAUAUGCAUAUUAUUAUUAUGCAGAAGGACAUGAGGAUCACCCAUGUAUGUUAUUAUUAUAUAUUAUAUAU”, for which the “apparent Kd” value is 26.1 nM under setting [3] and 34.7 nM under setting [4].
Consider “CAGGACAGGAAACGGAGCGGCCAACAUGAGGAUCACCCAUGUAAGGAUAUGCCUACUAAAAGUAGGCAGAAGGUACAGAAGGCA”, for which the “apparent Kd” value was found to be 29.9 nM under setting [3] and 73.1 nM under setting [4].
In the case of “AAGGUACAUGAGGAUCACCCAUGUGGGUCGAACGCAGGAUAUCGCCGUUGGCCCUGGCGGCGAGAAGGGUGCCGAA”, the “apparent Kd” value runs as follows: under setting [1], 189 nM; under setting [2], 175 nM.
In the case of “AAAAUAGCAGGAUAUACAUGAGGAUCACCCAUGUUUAUUGGGCACUUGCUGACGUCGUGUAGAAGGGUUACGAC”, the “apparent Kd” value was 20.5 nM under setting [3] and 18.8 nM under setting [4].
The like results for “UAUGUGUCAGGAUAUGGAUUAGUUCGGGAUUCGGAACUGGUUCAGAAGGGACAUGAGGAUCACCCAUGUUUUUC” were, in that order, 33.1 nM and 169 nM.
For the sequence “GUCAGACGAGGAUAUAGAUUUAAGUACAUGAGGAUCACCCAUGUACACAUGUAUUUAGAUUUAGAAGGCGUCUGAC”, the “apparent Kd” value by setting is: under setting [3], 594 nM; under setting [4], 700 nM.
As for “AAAACAUGAGGAUCACCCAUGUAAAGAUCGGUCGAUGAAGGUGAGGAUAUACAAAACUUUAUGGAGUAGAAGGCACUGGGUUGA”, the “apparent Kd” value amounted to 185 nM under setting [1] and 69.8 nM under setting [2].
For the sequence “AUAUAUAUAUCAGGAUAUGGACAGGCCUGUUCGUAUUAAGACAGUAACAUGAGGAUCACCCAUGUCCAGAAGGGAUAUAUAUAU”, the “apparent Kd” value amounted to 83.9 nM under setting [3] and 50 nM under setting [4].
With “GUCAGCUCGUGAGGAUAUACAACACUGCUCCGGCAGUGUAUUAAGAUCACAUGAGGAUCACCCAUGUAGAAGGCACGAGCUGAU”, the “apparent Kd” value by setting is: under setting [3], 13.3 nM; under setting [4], 237 nM.
The like results for “CGGCAUGUCUGAGGAUAUCUGCACGUUUAGUGCAGAGAAGGCAGAACAUGAGGAUCACCCAUGUAGAUCAUUAACCGAUUAAUU” were, in that order, 228 nM and 337 nM.
Consider “UUACCUCAUGAGAAGGCGAUCAUGAAACAUGAUCGAGGAUAUCAUGUAAACAUGAGGAUCACCCAUGUAUGGGUAUUAUGGUAG”, for which the “apparent Kd” value was found to be 198 nM under setting [1] and 56.8 nM under setting [2].
For “GAGUGACAUGAGGAUCACCCAUGUGAGGAUAUCGGACGGACCUUGUUGGCUUCCGCCGCGAGAAGGCACCUCGG”, the “apparent Kd” value under setting [3] was 43.9 nM and the “apparent Kd” value under setting [4] was 40.2 nM.
With “UUUACUUUGUAGAAGGGUGACAUGAGGAUCACCCAUGUGCGUCGCCUGAAAGACCAGGGUACGCCACAGGAUAUACAAAGUAAG”, the “apparent Kd” value runs as follows: under setting [1], 56.5 nM; under setting [2], 40.4 nM.
On to “AAAGUAGGAGGAUAUACAUAGAUACAGAUACAUGUAGACGUACAUGAGGAUCACCCAUGUAGAAGGCCUAUGUA”, for which the “apparent Kd” value reads like this: under setting [3], 65.9 nM; under setting [4], 212 nM.
For the sequence “UUUGGGUGGCUGGAGGAUAUUCUAGUGGUUACAUGAGGAUCACCCAUGUGUCGCGCGGUUCGCGAGGAGAAGGCUGGCGGCCGUU”, the “apparent Kd” value is, setting by setting: under setting [1], 166 nM; under setting [2], 46.2 nM.
In the case of “CGAUAACAUAGUUAUCCGUAACGGACAUGAGGAUCACCCAUGUAGGAUAUGUUACUCAACGAGUAACAGAAGGACAUGAGUCCU”, the “apparent Kd” value turned out to be 11.8 nM under setting [3] and 54 nM under setting [4].
Turning to “GUAGCAUACCGAGGAUAUUCAUAUCGGAAACGAACAUGAGGAUCACCCAUGUGGCGAAAGCCUUGGGAGAAGGCGGAAUGCUAC”, the “apparent Kd” value came to 589 nM under setting [1] and 24.5 nM under setting [2].
“GGUGCAAUGUAGAAGGCAGAUCUGAUUCAGAUCUGAGGAUAUACAUGAGGAUCACCCAUGUUAUGCACCAGCACGAGAGUGCAA”: the “apparent Kd” value by setting is: under setting [3], 6.57 nM; under setting [4], 12.6 nM.
Consider “GUAGCAUUCUGAGGAUAUUCAUACCGGAAACGGACAUGAGGAUCACCCAUGUGGCGAAAGCCUAGGGAGAAGGCAGUAUGCUAC”, for which the “apparent Kd” value under setting [1] is 56.6 nM and the “apparent Kd” value under setting [2] turned out to be 13.8 nM.
For “CAGUACUGAGGAUAUACAUGAGGAUCACCCAUGUGUUCCAGCUAGGGAACUAGCAAAAGUAGAAGGCAGUACUG”, the “apparent Kd” value under setting [3] amounted to 22.4 nM and the “apparent Kd” value under setting [4] worked out at 437 nM.
For “GUAAAGUGAGGAUAUGGUAAAGUAAGUAUGUAGUAAGUAAUCCAGAAGGCACAUGAGGAUCACCCAUGUAAAUG”, the “apparent Kd” value reads like this: under setting [3], 30 nM; under setting [4], 32.3 nM.
As for “CCGCAUAUGCAGGAUAUCGUAUCGGAAACGAUACGAGAAGGGUAAACAUGAGGAUCACCCAUGUUCCUUAACGG”, the “apparent Kd” value is, setting by setting: under setting [3], 18 nM; under setting [4], 16.5 nM.
With “GCAAUAGCAUGAGGAUAUGCUGGAGUUUAGACAGUAGAAGGCAUGUCAUAAGACAUGAGGAUCACCCAUGUAGUUACAAUGGCA”, the “apparent Kd” value reads like this: under setting [1], 18.4 nM; under setting [2], 13.6 nM.
On to “AGGCGGGUAGGAUAUGCGUACUUACGGGAAAGCUGAAUGGUACAUGAGGAUCACCCAUGUAGAAGGGCUCUGAA”, for which the “apparent Kd” value is, setting by setting: under setting [3], 18.3 nM; under setting [4], 27 nM.
On to “AGCUAGGCAGGAUAUACGUAAAUGUCGAAAGACGUAUUGGGACAUGAGGAUCACCCAUGUAGAAGGGCCUAGCA”, for which the “apparent Kd” value stood at 31.6 nM under setting [3] and 165 nM under setting [4].
As to “AGCUGGAGAGGAUAUACGUAGGAAAAAAAAGUCUGAUCACUACAUGAGGAUCACCCAUGUAGAAGGCUCUGGCA”, the “apparent Kd” value runs as follows: under setting [3], 21.2 nM; under setting [4], 62.2 nM.
Turning to “GCGGGACGUCGAGGAUAUGGGUGUGCGAGUCUUGGCACUGGACAUGAGGAUCACCCAUGUCGCUUCCAGAAGGCGACGUCCCUA”, the “apparent Kd” value is, setting by setting: under setting [1], 34.8 nM; under setting [2], 6.67 nM.
Consider “AGUCGGAGCAGAGGAUAUACAUGAGGAUCACCCAUGUAAUAAAGUGAAGCUUGGAAACAGGCAAUGUAGAAGGCUGCUCCGACA”, for which the “apparent Kd” value came to 11.3 nM under setting [3] and 68.6 nM under setting [4].
For “AGUAACAGAGGAUAUACUGUUUUAUGUGUUUAUUAUUUUAAACAUGAGGAUCACCCAUGUAGAAGGCUGAAUAA”, the “apparent Kd” value was 49.7 nM under setting [3] and 40.4 nM under setting [4].
Take “GUAGCAUUGUGAGGAUAUCCAUAUCCGAAAGGGACAUGAGGAUCACCCAUGUCGCGAAAGCGGUGGGAGAAGGCACUAUGCUAC”: the “apparent Kd” value runs as follows: under setting [1], 4.31 nM; under setting [2], 4.03 nM.
As for “UCGUACAUUCGAGGAUAUCGGUGAUUAAUAAUACGAGAAGGCGAUUUUAGGCAUAAAGCCUUAGACAUGAGGAUCACCCAUGUA”, the “apparent Kd” value by setting is: under setting [1], 89.7 nM; under setting [2], 53.7 nM.
For “ACGUCUUAGUAGAAGGGACAUCGGCUGGUAAGCAUCAUCUCCUUCUCACAUGAGGAUCACCCAUGUCAGGAUAUACUAAGAGUC”, the “apparent Kd” value by setting is: under setting [3], 12.3 nM; under setting [4], 38.2 nM.
The like results for “CUGAGCUCAGGAUAUACAUGAGGAUCACCCAUGUGUUCCUGCGACGUUAGUUGCACAUGUAGAAGGGAGUUCGG” were, in that order, 272 nM and 57.8 nM.

(Values after the EternaBench riboswitch data.)
